Like-named read-outs stand apart in the source and are kept apart here.
Tested on: East Asian patients with advanced nonhematologic malignancies
Assay type: in vivo, human
Method in brief: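 AEs were graded by NCI CTCAE v4.03 in all patients receiving ≥ 1 oral dose, given once daily or once weekly in 28-day cycles for up to 12 months. Follow-up lasted 30 days after the last dose. Entry required ECOG 0–1, fasting glucose ≤ 130 mg/dL and triglycerides ≤ 300 mg/dL. Summaries were descriptive.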

[1] = QD dose escalation 2 mg (n = 3)
[2] = QD dose escalation 3 mg (n = 6)
[3] = QD dose escalation 4 mg (n = 7)
[4] = QD dose escalation + expansion 3 mg (n = 12)

CC(C)n1nc(-c2ccc3oc(N)nc3c2)c2c(N)ncnc21 [sapanisertib]
Tolerability (East Asian patients, QD and QW): generally well-tolerated
AE decreased appetite (QD arm): 50%
AE nausea (QD arm): 50%
Treatment-related AE decreased appetite (QD arm): 45%
Treatment-related AE nausea (QD arm): 50%
Discontinued treatment due to AEs (QD arm (myocardial infarction, diarrhea and gastrointestinal inflammation, rash maculo-papular)): three
AEs resulting in discontinuation [1]: 1 (33) n (%)
AEs resulting in dose interruption [1]: 1 (33) n (%)
AEs resulting in dose reduction [1]: 0 n (%)
Any AE [1]: 3 (100) n (%)
Any grade ≥ 3 AE [1]: 1 (33) n (%)
On-study deaths [1]: 0 n (%)
SAEs [1]: 0 n (%)
Treatment-related AE [1]: 3 (100) n (%)
Treatment-related SAEs [1]: 0 n (%)
Treatment-related grade ≥ 3 AE [1]: 1 (33) n (%)
AEs resulting in discontinuation [2]: 0 n (%)
AEs resulting in dose interruption [2]: 5 (83) n (%)
AEs resulting in dose reduction [2]: 0 n (%)
Any AE [2]: 6 (100) n (%)
Any grade ≥ 3 AE [2]: 2 (33) n (%)
On-study deaths [2]: 0 n (%)
SAEs [2]: 2 (33) n (%)
Treatment-related AE [2]: 6 (100) n (%)
Treatment-related SAEs [2]: 0 n (%)
Treatment-related grade ≥ 3 AE [2]: 0 n (%)
AEs resulting in discontinuation [3]: 2 (29) n (%)
AEs resulting in dose interruption [3]: 6 (86) n (%)
AEs resulting in dose reduction [3]: 3 (43) n (%)
Any AE [3]: 7 (100) n (%)
Any grade ≥ 3 AE [3]: 6 (86) n (%)
On-study deaths [3]: 0 n (%)
SAEs [3]: 3 (43) n (%)
Treatment-related AE [3]: 7 (100) n (%)
Treatment-related SAEs [3]: 2 (29) n (%)
Treatment-related grade ≥ 3 AE [3]: 6 (86) n (%)
AEs resulting in discontinuation [4]: 0 n (%)
AEs resulting in dose interruption [4]: 8 (67) n (%)
AEs resulting in dose reduction [4]: 1 (8) n (%)
Any AE [4]: 12 (100) n (%)
Any grade ≥ 3 AE [4]: 7 (58) n (%)
On-study deaths [4]: 0 n (%)
SAEs [4]: 3 (25) n (%)
Treatment-related AE [4]: 12 (100) n (%)
Treatment-related SAEs [4]: 0 n (%)
Treatment-related grade ≥ 3 AE [4]: 3 (25) n (%)
AEs resulting in discontinuation (QD dose expansion 3 mg (n = 6)): 0 n (%)
AEs resulting in dose interruption (QD dose expansion 3 mg (n = 6)): 3 (50) n (%)
AEs resulting in dose reduction (QD dose expansion 3 mg (n = 6)): 1 (17) n (%)
Any AE (QD dose expansion 3 mg (n = 6)): 6 (100) n (%)
Any grade ≥ 3 AE (QD dose expansion 3 mg (n = 6)): 5 (83) n (%)
On-study deaths (QD dose expansion 3 mg (n = 6)): 0 n (%)
SAEs (QD dose expansion 3 mg (n = 6)): 1 (17) n (%)
Treatment-related AE (QD dose expansion 3 mg (n = 6)): 6 (100) n (%)
Treatment-related SAEs (QD dose expansion 3 mg (n = 6)): 0 n (%)
Treatment-related grade ≥ 3 AE (QD dose expansion 3 mg (n = 6)): 3 (50) n (%)
AE by preferred term: Abdominal pain (QD dosing n = 22): 3 (14) n (%)
AE by preferred term: Alanine aminotransferase increased (QD dosing n = 22): 4 (18) n (%)
AE by preferred term: Anemia (QD dosing n = 22): 5 (23) n (%)
AE by preferred term: Aspartate aminotransferase increased (QD dosing n = 22): 6 (27) n (%)
AE by preferred term: Constipation (QD dosing n = 22): 4 (18) n (%)
AE by preferred term: Decreased appetite (QD dosing n = 22): 11 (50) n (%)
AE by preferred term: Diarrhea (QD dosing n = 22): 2 (9) n (%)
AE by preferred term: Erythema (QD dosing n = 22): 2 (9) n (%)
AE by preferred term: Erythema multiforme (QD dosing n = 22): 2 (9) n (%)
AE by preferred term: Fatigue (QD dosing n = 22): 7 (32) n (%)
AE by preferred term: Gamma-glutamyltransferase increased (QD dosing n = 22): 2 (9) n (%)
AE by preferred term: Gastrointestinal inflammation (QD dosing n = 22): 2 (9) n (%)
AE by preferred term: Headache (QD dosing n = 22): 2 (9) n (%)
AE by preferred term: Hyperglycemia (QD dosing n = 22): 9 (41) n (%)
AE by preferred term: Hypokalemia (QD dosing n = 22): 3 (14) n (%)
AE by preferred term: Lymphocyte count decreased (QD dosing n = 22): 4 (18) n (%)
AE by preferred term: Nausea (QD dosing n = 22): 11 (50) n (%)
AE by preferred term: Neutrophil count decreased (QD dosing n = 22): 2 (9) n (%)
AE by preferred term: Platelet count decreased (QD dosing n = 22): 6 (27) n (%)
AE by preferred term: Pruritus (QD dosing n = 22): 2 (9) n (%)
AE by preferred term: Pyrexia (QD dosing n = 22): 4 (18) n (%)
AE by preferred term: Rash erythematous (QD dosing n = 22): 2 (9) n (%)
AE by preferred term: Rash maculo-papular (QD dosing n = 22): 5 (23) n (%)
AE by preferred term: Rash pustular (QD dosing n = 22): 2 (9) n (%)
AE by preferred term: Stomatitis (QD dosing n = 22): 14 (64) n (%)
AE by preferred term: Urticaria (QD dosing n = 22): 3 (14) n (%)
AE by preferred term: Vomiting (QD dosing n = 22): 5 (23) n (%)
AE by preferred term: Weight decreased (QD dosing n = 22): 7 (32) n (%)
AE by preferred term: White blood cell count decreased (QD dosing n = 22): 4 (18) n (%)
Grade ≥ 3 AE: Acute myocardial infarction (QD dosing n = 22): 1 (5) n (%)
Grade ≥ 3 AE: Aspartate aminotransferase increased (QD dosing n = 22): 1 (5) n (%)
Grade ≥ 3 AE: Blood creatine phosphokinase increased (QD dosing n = 22): 1 (5) n (%)
Grade ≥ 3 AE: Decreased appetite (QD dosing n = 22): 1 (5) n (%)
Grade ≥ 3 AE: Diarrhea (QD dosing n = 22): 1 (5) n (%)
Grade ≥ 3 AE: Gamma-glutamyltransferase increased (QD dosing n = 22): 1 (5) n (%)
Grade ≥ 3 AE: Gastrointestinal inflammation (QD dosing n = 22): 1 (5) n (%)
Grade ≥ 3 AE: Genital herpes (QD dosing n = 22): 1 (5) n (%)
Grade ≥ 3 AE: Gingivitis (QD dosing n = 22): 1 (5) n (%)
Grade ≥ 3 AE: Jaundice cholestatic (QD dosing n = 22): 1 (5) n (%)
Grade ≥ 3 AE: Lymphocyte count decreased (QD dosing n = 22): 2 (9) n (%)
Grade ≥ 3 AE: Nausea (QD dosing n = 22): 2 (9) n (%)
Grade ≥ 3 AE: Neutrophil count decreased (QD dosing n = 22): 1 (5) n (%)
Grade ≥ 3 AE: Platelet count decreased (QD dosing n = 22): 1 (5) n (%)
Grade ≥ 3 AE: Post herpetic neuralgia (QD dosing n = 22): 1 (5) n (%)
Grade ≥ 3 AE: Pruritus (QD dosing n = 22): 1 (5) n (%)
Grade ≥ 3 AE: Rash maculo-papular (QD dosing n = 22): 2 (9) n (%)
Grade ≥ 3 AE: Rash pustular (QD dosing n = 22): 1 (5) n (%)
Grade ≥ 3 AE: Renal impairment (QD dosing n = 22): 1 (5) n (%)
Grade ≥ 3 AE: Sepsis (QD dosing n = 22): 1 (5) n (%)
Grade ≥ 3 AE: Stomatitis (QD dosing n = 22): 2 (9) n (%)
Grade ≥ 3 AE: Urticaria (QD dosing n = 22): 1 (5) n (%)
Grade ≥ 3 AE: White blood cell count decreased (QD dosing n = 22): 1 (5) n (%)
Patients with ≥ 1 grade 3 or higher AE (QD dosing n = 22): 14 (64) n (%)
AEs resulting in discontinuation (QD total (n = 22)): 3 (14) n (%)
AEs resulting in dose interruption (QD total (n = 22)): 15 (68) n (%)
AEs resulting in dose reduction (QD total (n = 22)): 4 (18) n (%)
Any AE (QD total (n = 22)): 22 (100) n (%)
Any grade ≥ 3 AE (QD total (n = 22)): 14 (64) n (%)
On-study deaths (QD total (n = 22)): 0 n (%)
SAEs (QD total (n = 22)): 6 (27) n (%)
Treatment-related AE (QD total (n = 22)): 22 (100) n (%)
Treatment-related SAEs (QD total (n = 22)): 2 (9) n (%)
Treatment-related grade ≥ 3 AE (QD total (n = 22)): 10 (45) n (%)
AE alanine aminotransferase increased (QW arm): 50%
AE aspartate aminotransferase increased (QW arm): 50%
AE blood alkaline phosphatase increased (QW arm): 67%
AE decreased appetite (QW arm): 50%
AE hyperglycemia (QW arm): 67%
AE nausea (QW arm): 100%
AE stomatitis (QW arm): 33%
AE weight decreased (QW arm): 50%

Source: PMC8994735 (Targeted Oncology, 2021)
